According to ChEMBL document CHEMBL1133684, “Novel cannabinol probes for CB1 and CB2 cannabinoid receptors” (J Med Chem, 2000):

What was measured:
Cannabinoid receptor 1 [1] = biological target: T1, Cannabinoid receptor 1 (Homo sapiens, UniProt P21554); assay: Binding affinity was determined for Cannabinoid receptor 1
Cannabinoid receptor 2 [2] = biological target: T2, Cannabinoid receptor 2 (Homo sapiens, UniProt P34972); assay: Binding affinity was determined for Cannabinoid receptor 2
Procedure, shortened: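 Radioligand displacement on P2 membrane preparations, filtration method. Test compounds kept as 1 mg/mL stocks in absolute ethanol at -20 °C.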

[3] = biological target: Cannabinoid receptor (Homo sapiens) (UniProt P34972+P21554); assay: Ratio of Ki of CB1 receptor to that of CB2 receptor; type: protein assay
Cannabinoid receptor 1 [4] = biological target: T1, Cannabinoid receptor 1; assay: Compound was tested for inhibition of Adenylyl cyclase in cannabinoid receptor 1 (CB1).
Cannabinoid receptor 2 [5] = biological target: T2, Cannabinoid receptor 2; assay: Binding affinity was determined for cannabinoid receptor 2
Procedure, shortened: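 Radioligand displacement on P2 membrane preparations, filtration method. Test compounds kept as 1 mg/mL stocks in absolute ethanol at -20 °C. Displacement curves came from incubating the drugs with 1 nM [³H][…].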

Chain of Cannabinoid receptor (Homo sapiens) (P21554 whole entry, looked up): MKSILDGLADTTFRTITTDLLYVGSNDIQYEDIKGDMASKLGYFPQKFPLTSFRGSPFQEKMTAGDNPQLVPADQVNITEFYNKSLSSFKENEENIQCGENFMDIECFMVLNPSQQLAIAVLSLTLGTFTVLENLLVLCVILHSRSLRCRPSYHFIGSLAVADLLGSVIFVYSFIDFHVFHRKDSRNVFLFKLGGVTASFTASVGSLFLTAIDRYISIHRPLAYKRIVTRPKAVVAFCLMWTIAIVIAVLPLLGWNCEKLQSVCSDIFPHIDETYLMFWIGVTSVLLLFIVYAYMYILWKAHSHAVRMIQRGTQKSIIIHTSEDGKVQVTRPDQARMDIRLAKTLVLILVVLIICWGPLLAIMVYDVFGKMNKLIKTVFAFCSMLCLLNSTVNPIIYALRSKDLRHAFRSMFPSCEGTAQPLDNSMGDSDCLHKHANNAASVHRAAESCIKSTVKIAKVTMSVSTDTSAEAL
Chain of Cannabinoid receptor (Homo sapiens) (P34972 whole entry, looked up): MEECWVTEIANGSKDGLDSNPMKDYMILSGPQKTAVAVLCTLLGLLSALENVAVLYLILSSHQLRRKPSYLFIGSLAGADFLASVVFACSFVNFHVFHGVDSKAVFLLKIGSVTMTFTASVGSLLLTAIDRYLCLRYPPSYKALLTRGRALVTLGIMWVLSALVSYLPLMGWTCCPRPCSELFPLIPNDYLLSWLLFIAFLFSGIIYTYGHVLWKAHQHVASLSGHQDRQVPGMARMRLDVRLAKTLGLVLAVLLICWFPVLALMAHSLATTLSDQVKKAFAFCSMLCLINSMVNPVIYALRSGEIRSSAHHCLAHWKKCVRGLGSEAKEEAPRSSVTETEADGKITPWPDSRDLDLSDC
T1 sequence (P21554 whole entry): as the sequence (P21554 whole entry, looked up) above
T2 sequence (P34972 whole entry): as the sequence (P34972 whole entry, looked up) above

Structure (SMILES) | Ki (Cannabinoid receptor 1 [1]) [nM] | Ki (Cannabinoid receptor 2 [2]) [nM] | Ratio [3] | Ki (Cannabinoid receptor 1 [4]) [nM] | Ki (Cannabinoid receptor 2 [5]) [nM]
CCCCCCC(C)(C)c1cc(OC)c2c(c1)OC(C)(C)c1ccc(C)cc1-2 | 681 | 286 | 2.4 | – | –
CCCCCCC(C)(C)c1ccc2c(c1)OC(C)(C)c1ccc(C(=O)OC)cc1-2 | 558 | 276 | 2 | – | –
CCCCCCC(C)(C)c1cc(O)c2c(c1)OC(C)(C)c1ccc(C(=O)OC)cc1-2 | 14 | 3.8 | 3.7 | – | –
CCCCCCC(C)(C)c1ccc2c(c1)OC(C)(C)c1ccc(CO)cc1-2 | 2 | 1 | 2 | – | –
CCCCCCC(C)(C)c1cc(OC)c2c(c1)OC(C)(C)c1ccc(C(=O)OC)cc1-2 | > 10000 | 529 | > 18.9 | – | –
CCCCCCOC(=O)c1ccc2c(c1)-c1c(OC)cc(C(C)(C)CCCCCC)cc1OC2(C)C | > 10000 | > 10000 | – | – | –
CCCCCCC(C)(C)c1cc(OC)c2c(c1)OC(C)(C)c1ccc(C(=O)OCc3ccccc3)cc1-2 | > 10000 | > 10000 | – | – | –
CCCC(C)(C)c1cc(O)c2c(c1)OC(C)(C)c1ccc(C)cc1-2 | 42 | 6 | 7 | – | –
CCCC(C)(C)c1ccc2c(c1)OC(C)(C)c1ccc(C(=O)OC)cc1-2 | > 10000 | 611 | > 16.4 | – | –
CCCCCCC(C)(C)c1ccc2c(c1)OC(C)(C)c1ccc(C)cc1-2 | 434 | 167 | 2.6 | – | –
CCCCCCC(C)(C)c1cc(OC)c2c(c1)OC(C)(C)c1ccc(C(=O)OCc3ccc4ccccc4c3)cc1-2 | > 10000 | > 10000 | – | – | –
CCCCCCC(C)(C)c1ccc(-c2cc(C)ccc2C(C)C)c(O)c1 | 33 | – | 10 | – | –
CCCCCCC(C)(C)c1cc(O)c2c(c1)OC(C)(C)c1ccc(C)cc1-2 | 1 | – | 0.4 | 2 | 2.24
CCCC(C)(C)c1ccc2c(c1)OC(C)(C)c1ccc(CO)cc1-2 | – | 67 | 3 | – | –
CCCCCCC(C)(C)c1cc(OC)c2c(c1)OC(C)(C)c1ccc(C(=O)OC(C)C)cc1-2 | > 10000 | > 10000 | – | – | –
CCCCCCC(C)(C)c1cc(O)c2c(c1)OC(C)(C)c1ccc(CO)cc1-2 | 0.1 | – | 0.5 | – | –
CCCCCCC(C)(C)c1cc(OC)c2c(c1)OC(C)(C)c1ccc(C(=O)OCCC)cc1-2 | 1730 | 214 | 8.1 | – | –
CCCC(C)(C)c1ccc(-c2cc(C)ccc2C(C)C)c(O)c1 | 875 | – | 7.7 | – | –
